Source: PubChem
Shown are actives, neighbours in structure and some others; about 1.8% of the full set was active somewhere.
NPY1 pot ag – NPY-Y1 receptor potentiators or agonists, primary screen, cell-based. NPY-Y1 expressing cells, potentiator/agonist activation. activation, % at 3.6 µM. 220,000 tested, 0.37% active; in the data active = activation above about 33%, passing the limit was not always enough;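 also: cells stimulated with NPY at EC10 then isoproterenol at EC100; 0% = low agonist plus stimulus and 100% = saturating agonist plus stimulus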
Target sequence (P25929 whole entry, looked up): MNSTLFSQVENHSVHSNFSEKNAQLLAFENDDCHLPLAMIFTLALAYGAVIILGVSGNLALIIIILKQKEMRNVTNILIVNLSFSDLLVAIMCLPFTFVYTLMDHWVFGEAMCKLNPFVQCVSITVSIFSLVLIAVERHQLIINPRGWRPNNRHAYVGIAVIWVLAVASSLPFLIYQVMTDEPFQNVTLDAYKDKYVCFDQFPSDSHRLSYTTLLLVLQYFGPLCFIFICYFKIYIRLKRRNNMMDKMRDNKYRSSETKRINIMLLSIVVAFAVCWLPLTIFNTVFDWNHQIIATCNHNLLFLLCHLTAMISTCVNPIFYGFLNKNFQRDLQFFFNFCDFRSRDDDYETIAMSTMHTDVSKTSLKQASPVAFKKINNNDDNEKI
NPY Y1 blocker – NPY-Y1 receptor antagonists, primary screen, cell-based; Neuropeptide Y receptor type 1 (Homo sapiens), P25929; HEK293-CNG Y1 cells, membrane potential fluorescence; NPY at EC95, then isoproterenol; inhibition, % at 3.6 µM; 200,000 tested, 1% active; AID 1040, 2008;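 active = inhibition above the campaign mean inhibition of all tested compounds plus 3 SD, cut at about 20% in these data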;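 also: 0% = DMSO wells given NPY plus isoproterenol and 100% = isoproterenol alone without NPY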
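System: HEK293 cells with Y1 receptor plus CNG channel / Probe or stimulus: NPY 25 nM then isoproterenol 1 µM plus Ro 20-1724 25 µM / Compound: one concentration, 3.6 µM, in 0.4% DMSO / Schedule: compound incubation 1 h at room temperature, readout 45 min post-stimulation / Measured by: membrane potential fluorescence / Read-out: % inhibition of NPY effect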
NPY Y2 blocker – NPY-Y2 receptor antagonists, primary screen, cell-based. Neuropeptide Y receptor type 2 (Homo sapiens), P49146. NPY-Y2 expressing cells, antagonist mode. 140,000 tested, 0.99% active. inhibition, % at 2.7 µM. AID 793, 2007;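 also: 0% = vehicle with agonist challenge and 100% = reference antagonist with challenge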
NPY-Y2 PAM-ag – NPY-Y2 potentiators or agonists, primary screen, cell-based; 220,000 tested, 0.45% active; cells expressing NPY-Y2, potentiator/agonist read-out; AID 1359, 2008; activation, % at 3.6 µM; in the data active = activation above about 27%;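 also: cells stimulated with NPY near EC25 plus isoproterenol at EC100; 0% = vehicle plus submaximal agonist and 100% = vehicle plus saturating agonist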
NPY-Y1 ant conf – NPY-Y1 receptor antagonists, retest of hits, confirmation, HEK293-CNG cells, membrane potential fluorescence, triplicate; shares compounds with NPY Y1 blocker; cAMP; NPY challenge against isoproterenol-raised cAMP; inhibition, % at 3.6 µM; 1,200 tested, 21% active; in the data active = inhibition above about 20%;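 also: 0% = vehicle with agonist plus stimulus and 100% = stimulus alone without agonist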
NPY-Y2 antag ct – NPY-Y2 receptor antagonists, selectivity check, confirmation, counter-screen for NPY-Y1 antagonist project, HEK293-CNG cells, membrane potential fluorescence, triplicate; antagonism; cells given NPY, then isoproterenol; inhibition, % at 3.6 µM; shares compounds with NPY Y1 blocker; 1,200 tested, 28% active;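 also: 0% = DMSO with agonist challenge and 100% = reference antagonist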
The depositor's hits bear a star; nt = no result shown. Rule as the data show it, unless noted: active = inhibition above about 17%; inactive = the rest.

SMILES	NPY1 pot ag	NPY Y1 blocker	NPY Y2 blocker	NPY-Y2 PAM-ag	NPY-Y1 ant conf	NPY-Y2 antag ct
Cc1noc(C)c1-c1nc(CS(=O)(=O)c2ccc(F)cc2)no1	11	nt	nt	17	nt	nt
CCN(Cc1ccccc1)C(c1cccc(C#N)c1)c1nnnn1C(C)(C)C (configuration not stated)	-14	33*	8	-14	3	5
Cc1nc(N2CCCCC2)c2c(C)c(C(=O)Nc3ccccc3C(F)(F)F)sc2n1	-47	27*	nt	-37	22*	15
Clc1ccc(-c2csc(=Nc3cccnc3)n2CCCn2ccnc2)cc1Cl	-54	29*	16	-4	19	14
COc1ccc(-n2nnc3c(=O)n(Cc4cc(C)ccc4C)cnc32)cc1	-12	9	3	-9	nt	nt
COC(=O)CN(C#N)c1nc(NC(C)C)nc(NC(C)C)n1	8	-5	nt	17	nt	nt
C=CCc1ccccc1OCC(O)Cn1ccnc1C (configuration not stated)	12	3	6	20	nt	nt
COc1ccc(C[C@H]2CN3C(=NC[C@@H]3Cc3ccccc3)N2CCNC(=O)CCC2CCCCC2)cc1	-15	33*	nt	-42	35*	36*
CCN(C(=O)c1ccc(C(C)(C)C)cc1)c1nnc(Cn2nnc3ccccc32)s1	-99	31*	4	-64	41*	16
CCOC(=O)Cc1csc(NC(=O)COc2cc(C)cc(C)c2)n1	-6	5	nt	-8	nt	nt
N#CCSc1nc2ccccc2c(=O)n1CCC(=O)NC1CCCCC1	-13	-5	0	-18	nt	nt
Clc1ccc(-n2cccc2CN2CCc3c([nH]c4ccccc34)C2c2ccccn2)nc1 (configuration not stated)	-17	26*	nt	-13	6	9
Cc1ccc(C(C)C)c(OCc2nn(CC(=O)c3ccc(Cl)cc3)c3[n+]2CCCCC3)c1	-37	35*	nt	-13	19	18*
COc1ccc(Nc2ncc3c(n2)CC(c2ccc(OC)cc2)CC3=O)cc1 (configuration not stated)	-30	-4	2	-16	nt	nt
CC(C)C(=O)Nc1cc(C(F)(F)F)ccc1N1CCOCC1	10	2	0	4	nt	nt
Cc1noc(C)c1CSc1nnc(-c2ccccc2F)n1CCc1ccccc1	-15	20*	12	9	4	4
CNCc1cc(Cl)cc(OC)c1OC(C)C	-5	24*	nt	-8	24*	10
COc1cccc(/C(C#N)=C/c2c(-c3ccc(Cl)cc3)nc3c(C)cccn23)c1	0	23*	2	-4	4	2
CCOC(=O)c1c(C)nc2c(c1-c1ccc(Cl)cc1)C(=O)CC(C)(C)C2	8	3	3	-4	nt	nt
Cc1ccccc1OCCCn1c(=O)sc2ccccc21	-54	27*	11	-12	5	7
c1ccc(OCc2nn3c(C4CCCCC4)nnc3s2)cc1	-33	27*	9	-14	6	5
CCCCCSc1nnc(-c2ccccc2NC(C)=O)c(=O)[nH]1	-4	-2	nt	-16	nt	nt
CCOC(=O)C1CCN(Cc2cnc(Oc3ccc(C(C)(C)C)cc3)s2)CC1	4	-5	8	-1	nt	nt
CC(C)C(NC(=O)c1ccccc1)C(=O)OCc1cc([N+](=O)[O-])cc2c1OCOC2 (configuration not stated)	-8	4	2	7	nt	nt
Cc1ccc(C(C(=O)NC2CCCCC2)N(C(=O)Cc2c[nH]c3ccccc23)c2ccccc2C)o1 (configuration not stated)	-13	3	1	-3	nt	nt
SMILES	NPY1 pot ag	NPY Y1 blocker	NPY Y2 blocker	NPY-Y2 PAM-ag	NPY-Y1 ant conf	NPY-Y2 antag ct
CC(C)CC(c1nnnn1C(C)C)N1CCN(c2cccc(Cl)c2)CC1 (configuration not stated)	-2	37*	13	-36	13	5
CCC(C)(C)n1nnnc1C(c1ccncc1)N1CCC(C)CC1 (configuration not stated)	-13	11	6	-5	nt	nt
CCOc1ccccc1C(=O)Nc1ccccc1C(N)=O	-27	0	3	-19	nt	nt
O=c1[nH]c(CSc2nnc(-c3ccccc3)n2C2CCCCC2)nc2ccccc12	-4	30*	0	10	-2	0
OCC1(CCc2ccccc2)CCN(Cc2cc(F)ccc2-n2cccn2)CC1	-12	23*	nt	-20	14	11
Cc1cc(S(=O)(=O)N2CCN(c3c(C)cccc3C)CC2)ccc1F	-50	21*	14	-13	9	12
Cc1ccc(CNC(=O)c2ccc(NS(=O)(=O)c3c(C)noc3C)cc2)cc1	-7	28*	10	-3	11	10
O=C(O)c1nn(-c2ccccc2)nc1-c1nn(-c2ccccc2)nc1C(=O)O	-33	31*	9	-19	10	10
CCCCNCC(O)(c1ccc(Cl)cc1)c1ccc(Cl)cc1	-11	26*	nt	-18	19	17*
O=C(CCCOc1ccc(Cl)cc1Cl)N1CCN(c2ccccn2)CC1	-28	24*	11	-14	8	11
O=C(CCCCn1c(=O)[nH]c2ccccc2c1=O)N1CCN(c2cccc(C(F)(F)F)c2)CC1	-56	21*	2	4	3	3
Cn1c(=O)[nH]c(=O)c2c1nc(Br)n2CC(O)c1ccccc1 (configuration not stated)	-1	12	1	-18	nt	nt
O=C1CCC(C(=O)OCC(=O)C23CC4CC(CC(C4)C2)C3)N1 (configuration not stated)	22	23*	0	-2	-2	1
Cc1nc2cc(N3CCCCC3)c(NC(=O)c3cccnc3)cc2c(=O)n1Cc1ccccc1	-77	23*	6	-26	8	9
O=C(CSc1nnc(-c2cccs2)o1)N1CCc2ccccc21	-21	7	9	-17	nt	nt
COc1ccc(-c2noc(CN3CCCCC3c3nccn3C)n2)cc1 (configuration not stated)	-25	42*	nt	-22	30*	14
O=C(O)c1ccc(COc2c(F)c(F)c(F)c(F)c2F)o1	13	2	7	15	nt	nt
Cc1cn(S(=O)(=O)c2ccc(Br)c3ccccc23)cn1	-22	27*	7	-29	10	7
CCc1nn2cc(-c3ccccc3)nc2s1	4	28*	1	11	-1	0
O=C(Cc1ccccc1)NCC(=O)OCC(=O)c1ccc(OC(=O)c2ccccc2)cc1	-3	3	-1	-1	nt	nt
Cc1ccc(C(C)C)c(OCCCN(C)Cc2ccccc2)c1	-28	32*	12	-11	12	18*
C=CCNCC(=O)N1N=C(c2ccc3ccccc3c2)CC1c1ccc(OC)cc1 (configuration not stated)	-37	32*	nt	-35	32*	50*
